Assay results taken from ChEMBL document CHEMBL3525971 (Drug Metab Dispos, 2011).

What was measured:
[1] = Terminal half life in castrated pig plasma withdrawn from femoral vein at 0.8 mg/kg administered as intrajejunal dose by UPLC-tandem mass spectrometry; type: ADME, organism-based, Sus scrofa; set-up: dose 0.8 mg/kg; settings: male, read-out: beta t1/2 (converted)
Outline: (§1)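 Portal, hepatic and femoral vein plasma sampled over 6 h and assayed by UPLC-MS/MS. Tmax read directly from the profiles. Terminal t1/2 calculated as ln2/λz by non- or compartmental analysis; values below LLOQ after Cmax excluded.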

[2] = Renal clearance in castrated pig at 0.8 mg/kg, administered as intrajejunal dose 20 mins after ketoconazole administration by UPLC-tandem mass spectrometry; type: ADME, organism-based, Sus scrofa, Kidney; set-up: dose 0.8 mg/kg; settings: male, in vivo
Outline: (§2)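 Urine collected 0-360 min into a closed bag, weighed and frozen at -20°C. […] Doses: iv 0.2 mg/kg bolus via central vein catheter (n=3), or ij 0.8 mg/kg alone or 20 min after ij ketoconazole 10 mg/kg (n=5). Renal clearance derived from the amount excreted in urine over 0-6 h.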

[3] = Drug excretion in castrated pig bile assessed as omega-hydroxy finasteride metabolite formation by UPLC-tandem mass spectrometry; type: ADME, tissue-based, Sus scrofa
[4] = AUC (0 to 6 hrs) in castrated pig plasma withdrawn from hepatic vein at 0.8 mg/kg administered as intrajejunal dose by UPLC-tandem mass spectrometry; type: ADME, organism-based, Sus scrofa; set-up: time < 6 hr, dose 0.8 mg/kg; settings: male
Outline: (§3)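 Where ketoconazole was co-dosed, it was given at 10 mg/kg at the same jejunal site 20 min before. Plasma protein-precipitated with acetonitrile and analysed by UPLC-MS/MS (finasteride-d9). AUC0-6h, Cmax and t1/2 (ln2/λz) were derived by non- or compartmental analysis.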

[5] = Apparent biliary clearance in castrated pig at 0.8 mg/kg administered as intrajejunal dose by UPLC-tandem mass spectrometry; type: ADME, organism-based, Sus scrofa, Bile; set-up: dose 0.8 mg/kg; settings: in vivo, other
[6] = Ratio of AUC in bile to plasma withdrawn from portal vein in castrated pig at 0.8 mg/kg administered as intrajejunal dose by UPLC-tandem mass spectrometry; type: ADME, organism-based, Sus scrofa; set-up: dose 0.8 mg/kg; settings: male, read-out: Ratio AUC
Outline: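 Bile collected 0-6 h and weighed; portal and hepatic vein plasma sampled. UPLC-MS/MS quantification against finasteride-d9 in SRM mode. Bile/plasma AUC ratio calculated per vein.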

[7] = Apparent biliary clearance in castrated pig at 0.8 mg/kg administered as intrajejunal dose 20 mins after ketoconazole administration by UPLC-tandem mass spectrometry; type: ADME, organism-based, Sus scrofa, Bile; set-up: dose 0.8 mg/kg; settings: in vivo, other
Plasma = test: Drug metabolism in castrated pig plasma withdrawn from femoral vein assessed as omega-hydroxy finasteride metabolite formation by UPLC-tandem mass spectrometry; type: ADME, cell-free, Sus scrofa
Outline: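 Plasma sampled 0-6 h from portal, hepatic and femoral veins. Analysed by acetonitrile precipitation with finasteride-d9 internal standard, then UPLC-MS/MS in SRM mode, m/z 389.41 → 271.94 for the ω-hydroxy metabolite.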

[8] = Apparent half-life of the terminal disposition phase in castrated pig plasma withdrawn from hepatic vein at 0.2 mg/kg, iv by UPLC-tandem mass spectrometry; type: ADME, organism-based, Sus scrofa; set-up: dose 0.2 mg/kg, route intravenous; settings: male, read-out: t1/2 lambda z (converted); outline: as §3
[9] = Renal clearance in castrated pig at 0.8 mg/kg, administered as intrajejunal dose by UPLC-tandem mass spectrometry; type: ADME, organism-based, Sus scrofa, Kidney; set-up: dose 0.8 mg/kg; settings: male, in vivo; outline: as §2
[10] = AUC (0 to 6 hrs) in castrated pig bile at 0.8 mg/kg administered as intrajejunal dose by UPLC-tandem mass spectrometry; type: ADME, organism-based, Sus scrofa; set-up: time < 6 hr, dose 0.8 mg/kg; settings: male
[11] = Oral absorption in human; type: ADME, organism-based; settings: in vivo
[12] = Apparent biliary clearance in castrated pig at 0.2 mg/kg, iv by UPLC-tandem mass spectrometry; type: ADME, organism-based, Sus scrofa, Bile; set-up: dose 0.2 mg/kg, route intravenous; settings: in vivo
[13] = Tmax in castrated pig plasma withdrawn from femoral vein at 0.8 mg/kg administered as intrajejunal dose 20 mins after ketoconazole administration by UPLC-tandem mass spectrometry; type: ADME, organism-based, Sus scrofa; set-up: dose 0.8 mg/kg; settings: male; outline: as §1
[14] = Terminal half life in castrated pig plasma withdrawn from portal vein at 0.8 mg/kg administered as intrajejunal dose 20 mins after ketoconazole administration by UPLC-tandem mass spectrometry; type: ADME, organism-based, Sus scrofa; set-up: dose 0.8 mg/kg; settings: male, read-out: beta t1/2 (converted); outline: as §1
[15] = AUC (0 to 6 hrs) in castrated pig bile at 0.2 mg/kg, iv by UPLC-tandem mass spectrometry; type: ADME, organism-based, Sus scrofa; set-up: time < 6 hr, dose 0.2 mg/kg, route intravenous; settings: male
[16] = Ratio of AUC in bile to plasma withdrawn from hepatic vein in castrated pig at 0.2 mg/kg, iv by UPLC-tandem mass spectrometry; type: ADME, organism-based, Sus scrofa; set-up: dose 0.2 mg/kg, route intravenous; settings: male, read-out: Ratio AUC
Outline: (§4)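 Bile collected 0-6 h and weighed; portal and hepatic vein plasma sampled. Analytes quantified by UPLC-MS/MS (finasteride-d9 internal standard, SRM). Bile AUC divided by plasma AUC for each vein.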

Sus scrofa [17] = test: Hepatic clearance in castrated pig at 0.8 mg/kg, administered as intrajejunal dose by UPLC-tandem mass spectrometry; type: ADME, organism-based, Liver; set-up: dose 0.8 mg/kg; settings: in vivo, other
Outline: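 Portal and hepatic vein plasma measured 0-6 h by UPLC-MS/MS. Extraction ratio derived from portal versus hepatic concentrations or AUCs; CLH then obtained as EH × liver blood flow 52 ml/min/kg × measured blood/plasma ratio.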

[18] = Drug excretion in castrated pig urine assessed as unchanged drug level at 0.8 mg/kg administered as intrajejunal dose measured during 6 hrs sampling by UPLC-tandem mass spectrometry; type: ADME, organism-based, Sus scrofa; set-up: dose 0.8 mg/kg; settings: in vivo, other
[19] = Terminal half life in castrated pig plasma withdrawn from hepatic vein at 0.8 mg/kg administered as intrajejunal dose 20 mins after ketoconazole administration by UPLC-tandem mass spectrometry; type: ADME, organism-based, Sus scrofa; set-up: dose 0.8 mg/kg; settings: male, read-out: beta t1/2 (converted); outline: as §1
[20] = Ratio of AUC in bile to plasma withdrawn from portal vein in castrated pig at 0.2 mg/kg, iv by UPLC-tandem mass spectrometry; type: ADME, organism-based, Sus scrofa; set-up: dose 0.2 mg/kg, route intravenous; settings: male, read-out: Ratio AUC; outline: as §4
Sus scrofa [21] = test: Absorption rate constant in castrated pig plasma withdrawn from femoral vein at 0.8 mg/kg administered as intrajejunal dose by UPLC-tandem mass spectrometry; type: ADME, organism-based; set-up: dose 0.8 mg/kg; settings: in vivo, other
[22] = Cmax in castrated pig plasma withdrawn from hepatic vein at 0.8 mg/kg administered as intrajejunal dose 20 mins after ketoconazole administration by UPLC-tandem mass spectrometry; type: ADME, organism-based, Sus scrofa; set-up: dose 0.8 mg/kg; settings: male; outline: as §3
[23] = Terminal half life in castrated pig plasma withdrawn from hepatic vein at 0.8 mg/kg administered as intrajejunal dose by UPLC-tandem mass spectrometry; type: ADME, organism-based, Sus scrofa; set-up: dose 0.8 mg/kg; settings: male, read-out: beta t1/2 (converted); outline: as §1
[24] = AUC (0 to 6 hrs) in castrated pig plasma withdrawn from portal vein at 0.8 mg/kg administered as intrajejunal dose 20 mins after ketoconazole administration by UPLC-tandem mass spectrometry; type: ADME, organism-based, Sus scrofa; set-up: time < 6 hr, dose 0.8 mg/kg; settings: male; outline: as §3
[25] = AUC (0 to 6 hrs) in castrated pig plasma withdrawn from hepatic vein at 0.2 mg/kg, iv by UPLC-tandem mass spectrometry; type: ADME, organism-based, Sus scrofa; set-up: time < 6 hr, dose 0.2 mg/kg, route intravenous; settings: male; outline: as §3
[26] = Apparent half-life of the terminal disposition phase in castrated pig plasma withdrawn from portal vein at 0.2 mg/kg, iv by UPLC-tandem mass spectrometry; type: ADME, organism-based, Sus scrofa; set-up: dose 0.2 mg/kg, route intravenous; settings: male, read-out: t1/2 lambda z (converted); outline: as §3
[27] = Drug excretion in castrated pig urine assessed as fraction of the dose excreted at 0.8 mg/kg administered as intrajejunal dose 20 mins after ketoconazole administration measured during 6 hrs sampling by UPLC-tandem mass spectrometry; type: ADME, organism-based, Sus scrofa; set-up: dose 0.8 mg/kg; settings: male, read-out: Drug excretion
[28] = Total plasma clearance in human; type: ADME, organism-based
[29] = Biliary excretion in castrated pig assessed as fraction of the dose excreted at 0.8 mg/kg administered as intrajejunal dose 20 mins after ketoconazole administration measured during 6 hrs sampling by UPLC-tandem mass spectrometry; type: ADME, organism-based, Sus scrofa; set-up: dose 0.8 mg/kg; settings: male, bile, read-out: Drug excretion
[30] = Tmax in castrated pig plasma withdrawn from hepatic vein at 0.8 mg/kg administered as intrajejunal dose 20 mins after ketoconazole administration by UPLC-tandem mass spectrometry; type: ADME, organism-based, Sus scrofa; set-up: dose 0.8 mg/kg; settings: male; outline: as §1
[31] = Cmax in castrated pig plasma withdrawn from portal vein at 0.8 mg/kg administered as intrajejunal dose 20 mins after ketoconazole administration by UPLC-tandem mass spectrometry; type: ADME, organism-based, Sus scrofa; set-up: dose 0.8 mg/kg; settings: male; outline: as §3
[32] = AUC (0 to 6 hrs) in castrated pig plasma withdrawn from femoral vein at 0.2 mg/kg, iv by UPLC-tandem mass spectrometry; type: ADME, organism-based, Sus scrofa; set-up: time < 6 hr, dose 0.2 mg/kg, route intravenous; settings: male; outline: as §3

For `CC(C)(C)NC(=O)[C@H]1CC[C@H]2[C@@H]3CC[C@H]4NC(=O)C=C[C@]4(C)[C@H]3CC[C@]12C` [FINASTERIDE], the half-life [1] was 1.6 h, the CL renal at 20 min [2] was 8.64 mL/day/kg and the Drug excretion [3] was “metabolite_not_detected”. For the same molecule, the AUC(0-t) at 6 h [4] was 1.6 µM·h, the “CL(app)” value [5] was 13 mL/day/kg and the Kp [6] was 0.9. The “CL(app)” value [7] was 14 mL/day/kg, the Drug metabolism (Plasma) was “metabolite_not_detected” and the half-life [8] was 3.1 h. The CL renal [9] was 7.2 mL/day/kg, the AUC(0-t) at 6 h [10] was 2.5 µM·h and the Fa [11] was over 85%. For the same molecule, the “CL(app)” value [12] was 20.2 mL/day/kg, the Tmax [13] was 1.5 h and the half-life [14] was 3.9 h. For the same molecule, the AUC(0-t) at 6 h [15] was 1.1 µM·h, the Kp [16] was 7 and the CLH (Sus scrofa [17]) was 36000 mL/day/kg. The Ae [18] was 0.01 µmol, the half-life [19] was 3.6 h and the Kp [20] was 0.9. It also gave a ka (Sus scrofa [21]) of 6 h⁻¹, a Cmax [22] of 1400 nM and a half-life [23] of 1.7 h. The AUC(0-t) at 6 h [24] was 6.3 µM·h, the AUC(0-t) at 6 h [25] was 0.9 µM·h and the half-life [26] was 2.6 h. The dose excreted [27] was 0.08%, the clearance [28] was 3360 mL/day/kg and the dose excreted [29] was 0.18%. The Tmax [30] was 1 h, the Cmax [31] was 3100 nM and the AUC(0-t) at 6 h [32] was 1.2 µM·h.
